Measured values from ChEMBL document CHEMBL1128718, “2-Substituted penems with amino acid-related side chains: synthesis and antibacterial activity of a new series of beta-lactam antibiotics” (1995).
Values after ≈ are worked out from the molar mass of the structure shown.

Columns and labels:
Format in all cases: functional
Enterococcus faecium = assay: In Vitro Anti Bacterial Activity (MIC90) against 90% of tested clinical Isolates of Enterococcus faecium(47)
Procedure, shortened: (§1)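 Over 500 clinical isolates tested in total; the line gives the isolate count. MIC90 for aerobes by dilution in Mueller Hinton 2 medium, inoculum 10⁴ cells/mL, incubated 24 h at 37 °C.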

Clostridium perfringens = assay: In Vitro Anti Bacterial Activity (MIC90) against 90% of tested clinical Isolates of Clostridium perfringens(27)
Procedure, shortened: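 MIC90 over clinical isolates of this anaerobic species, taken from the MIC distribution. Anaerobes were tested on Wilkins-Chalgren agar with an inoculum of 10⁵ cells/mL and incubated 24–48 h at 37 °C.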

Streptococcus pyogenes = assay: In Vitro Anti Bacterial Activity (MIC90) against 90% of tested clinical Isolates of Streptococcus pyogenes(31)
Escherichia coli [1] = assay: In Vitro Anti Bacterial Activity (MIC90) against 90% of tested clinical Isolates of Escherichia coli; procedure, shortened: as §1
Staphylococcus aureus [2] = assay: In vitro antibacterial activity against Sa MR(I) heterogeneous methicillin resistant Staphylococcus aureus
Procedure, shortened: (§2)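 MIC was determined in Mueller Hinton 2 medium with an inoculum of 10⁴ cells/mL and incubation for 24 h at 37 °C. Strains: Sa(I) is S. aureus ATCC 29213; Sa MR(I) is a heterogeneous methicillin-resistant S. aureus; Sa MR(II) is a homogeneous methicillin-resistant S. aureus.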

Staphylococcus aureus [3] = assay: In vitro antibacterial activity against Sa(II) Staphylococcus aureus ATCC 25923
Procedure, shortened: (§3)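 Panel of standard ATCC strains plus modified strains: methicillin-resistant, hyperpermeable, β-lactamase-producing (TEM1, TEM2, SHV) and β-lactamase-lacking. MIC determined in Mueller Hinton 2 medium, inoculum 10⁴ cells/mL, incubated 24 h at 37 °C.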

Staphylococcus aureus [4] = assay: In Vitro Anti Bacterial Activity (MIC90) against 90% of tested clinical Isolates of Staphylococcus aureus MV (20)
Staphylococcus aureus [5] = assay: In Vitro Anti Bacterial Activity (MIC90) against 90% of tested clinical Isolates of Staphylococcus aureus MS (6); procedure, shortened: as §1
[6] = system: Acinetobacter calcoaceticus subsp. anitratus; assay: In Vitro Anti Bacterial Activity (MIC90) against 90% of tested clinical Isolates of Acinetobacter anitratus(20); procedure, shortened: as §1
Streptococcus agalactiae = assay: In Vitro Anti Bacterial Activity (MIC90) against 90% of tested clinical Isolates of Streptococcus agalactiaeB(21)
Klebsiella aerogenes = assay: In Vitro Anti Bacterial Activity (MIC90) against 90% of tested clinical Isolates of Enterobacter aerogenes(19); procedure, shortened: as §1
Bacteroides fragilis = assay: In Vitro Anti Bacterial Activity (MIC90) against 90% of tested clinical Isolates of Bacteroides fragilis(15)
Procedure, shortened: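 Anaerobic clinical isolates. MIC90 by dilution in Wilkins-Chalgren agar, inoculum 10⁵ cells/mL, incubated 24–48 h at 37 °C.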

Morganella morganii = assay: In Vitro Anti Bacterial Activity (MIC90) against 90% of tested clinical Isolates of Morganella morganii(10); procedure, shortened: as §1
Listeria monocytogenes = assay: In Vitro Anti Bacterial Activity (MIC90) against 90% of tested clinical Isolates of Listeria monocytogenes (20); procedure, shortened: as §1
[7] = system: Staphylococcus epidermidis; assay: In Vitro Anti Bacterial Activity (MIC90) against 90% of tested clinical Isolates of Staphylococcus epidermidis (13); procedure, shortened: as §1
Klebsiella pneumoniae = assay: In Vitro Anti Bacterial Activity (MIC90) against 90% of tested clinical Isolates of Klebsiella pneumoniae(20); procedure, shortened: as §1
Escherichia coli [8] = assay: In Vitro antibacterial activity against (Ec TEM2) Escherichia coli […] strain; procedure, shortened: as §3
Streptococcus pneumoniae = assay: In Vitro Anti Bacterial Activity (MIC90) against 90% of tested clinical Isolates of Streptococcus pneumoniae (23)
Pseudomonas aeruginosa [9] = assay: In Vitro antibacterial activity against (Pa) hyperpermeable Pseudomonas aeruginosa […] strain; procedure, shortened: as §3
Yersinia sp. = assay: In Vitro Anti Bacterial Activity (MIC90) against 90% of tested clinical Isolates of Yersinia species(20); settings: Yersinia sp. (in: enterobacteria)
Pseudomonas aeruginosa [10] = assay: In Vitro antibacterial activity against (Pa) Pseudomonas aeruginosa ATCC 27853; procedure, shortened: as §3
Escherichia coli [11] = assay: In Vitro antibacterial activity against (Ec TEM1) Escherichia coli […] strain; procedure, shortened: as §3
Escherichia coli [12] = assay: In Vitro antibacterial activity against (Ec L) Escherichia coli […] strain; procedure, shortened: as §3
Pseudomonas aeruginosa [13] = assay: In Vitro antibacterial activity against (Pa G242) hyperpermeable Pseudomonas aeruginosa strain; procedure, shortened: as §3
[14] = system: Stenotrophomonas maltophilia; assay: In Vitro Anti Bacterial Activity (MIC90) against 90% of tested clinical Isolates of Xanthomonas maltophilia(9); procedure, shortened: as §1
Haemophilus influenzae = assay: In Vitro Anti Bacterial Activity (MIC90) against 90% of tested clinical Isolates of Haemophilus Influenzae(21)
Procedure, shortened: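 Clinical isolates. MIC90 in Haemophilus Test Medium Base plus Haemophilus Test Medium Supplement, inoculum 10⁴ cells/mL, incubated 24–48 h at 37 °C.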

Staphylococcus aureus [15] = assay: In vitro antibacterial activity against Sa MR(II) homogeneous methicillin resistant Staphylococcus aureus; procedure, shortened: as §2
Providencia stuartii = assay: In Vitro Anti Bacterial Activity (MIC90) against 90% of tested clinical Isolates of Providencia stuartii(10); procedure, shortened: as §1
Escherichia coli [16] = assay: In Vitro antibacterial activity against (Ec DC2) hyperpermeable Escherichia coli strain; procedure, shortened: as §3
Aeromonas = assay: In Vitro Anti Bacterial Activity (MIC90) against 90% of tested clinical Isolates of Aeromonas species(21); procedure, shortened: as §1
Pseudomonas aeruginosa [17] = assay: In Vitro Anti Bacterial Activity (MIC90) against 90% of tested clinical Isolates of Pseudomonas aeruginosa(11); procedure, shortened: as §1
Moraxella catarrhalis = assay: In Vitro Anti Bacterial Activity (MIC90) against 90% of tested clinical Isolates of Branhamella catarrhalis(27)
Staphylococcus aureus [18] = assay: In vitro antibacterial activity against Sa(I) Staphylococcus aureus ATCC 29213; procedure, shortened: as §2
Escherichia coli [19] = assay: In Vitro antibacterial activity against (Ec SHV) Escherichia coli […] strain; procedure, shortened: as §3
Proteus mirabilis = assay: In Vitro Anti Bacterial Activity (MIC90) against 90% of tested clinical Isolates of Proteus mirabilis(16); procedure, shortened: as §1
Proteus vulgaris = assay: In Vitro Anti Bacterial Activity (MIC90) against 90% of tested clinical Isolates of Proteus vulgaris(10); procedure, shortened: as §1
Citrobacter freundii = assay: In Vitro Anti Bacterial Activity (MIC90) against 90% of tested clinical Isolates of Citrobacter freundii(20); procedure, shortened: as §1
Providencia rettgeri = assay: In Vitro Anti Bacterial Activity (MIC90) against 90% of tested clinical Isolates of Providencia rettgeri(10); procedure, shortened: as §1
Enterococcus faecalis [20] = assay: In Vitro Anti Bacterial Activity (MIC90) against 90% of tested clinical Isolates of Enterococcus faecalis(47); procedure, shortened: as §1
Escherichia coli [21] = assay: In Vitro antibacterial activity against (Ec) Escherichia coli ATCC 25922; procedure, shortened: as §3
Enterococcus faecalis [22] = assay: In Vitro antibacterial activity against (Ef) Enterococcus faecalis ATCC 29212; procedure, shortened: as §3

`C[C@@H](O)[C@H]1C(=O)N2C(C(=O)O)=C(CN3CCC[C@H]3C(N)=O)S[C@H]12` showed an MIC90 (Enterococcus faecium) greater than 64 µg/mL, an MIC90 (Clostridium perfringens) of 1 µg/mL (≈ 2.93 µM) and an MIC90 (Streptococcus pyogenes) of 0.06 µg/mL (≈ 0.176 µM). The MIC90 (Escherichia coli [1]) was 0.12 µg/mL (≈ 0.352 µM), the MIC (Staphylococcus aureus [2]) was 0.5 µg/mL (≈ 1.46 µM) and the MIC (Staphylococcus aureus [3]) was 0.015 µg/mL (≈ 0.0439 µM). The MIC90 (Staphylococcus aureus [4]) was 8 µg/mL (≈ 23.4 µM), the MIC90 (Staphylococcus aureus [5]) was 0.06 µg/mL (≈ 0.176 µM) and the MIC90 [6] was 16 µg/mL (≈ 46.9 µM). It also gave an MIC90 (Streptococcus agalactiae) of 0.03 µg/mL (≈ 0.0879 µM), an MIC90 (Klebsiella aerogenes) of 16 µg/mL (≈ 46.9 µM) and an MIC90 (Bacteroides fragilis) of 16 µg/mL (≈ 46.9 µM). It also gave an MIC90 (Morganella morganii) of 4 µg/mL (≈ 11.7 µM), an MIC90 (Listeria monocytogenes) of 0.5 µg/mL (≈ 1.46 µM) and an MIC90 [7] of 0.12 µg/mL (≈ 0.352 µM). For the same compound, the MIC90 (Klebsiella pneumoniae) was 0.5 µg/mL (≈ 1.46 µM), the MIC (Escherichia coli [8]) was 2 µg/mL (≈ 5.86 µM) and the MIC90 (Streptococcus pneumoniae) was 0.06 µg/mL (≈ 0.176 µM). It also gave an MIC (Pseudomonas aeruginosa [9]) of 1 µg/mL (≈ 2.93 µM), an MIC90 (Yersinia sp.) of 0.25 µg/mL (≈ 0.732 µM) and an MIC (Pseudomonas aeruginosa [10]) of 64 µg/mL (≈ 187 µM). For the same compound, the MIC (Escherichia coli [11]) was 2 µg/mL (≈ 5.86 µM), the MIC (Escherichia coli [12]) was 2 µg/mL (≈ 5.86 µM) and the MIC (Pseudomonas aeruginosa [13]) was 2 µg/mL (≈ 5.86 µM). For the same compound, the MIC90 [14] was greater than 64 µg/mL, the MIC90 (Haemophilus influenzae) was 4 µg/mL (≈ 11.7 µM) and the MIC (Staphylococcus aureus [15]) was 2 µg/mL (≈ 5.86 µM). It also gave an MIC90 (Providencia stuartii) of 4 µg/mL (≈ 11.7 µM), an MIC (Escherichia coli [16]) of 2 µg/mL (≈ 5.86 µM) and an MIC90 (Aeromonas) of 0.5 µg/mL (≈ 1.46 µM). It also gave an MIC90 (Pseudomonas aeruginosa [17]) greater than 64 µg/mL, an MIC90 (Moraxella catarrhalis) of 0.25 µg/mL (≈ 0.732 µM) and an MIC (Staphylococcus aureus [18]) of 0.12 µg/mL (≈ 0.352 µM). The MIC (Escherichia coli [19]) was 2 µg/mL (≈ 5.86 µM), the MIC90 (Proteus mirabilis) was 4 µg/mL (≈ 11.7 µM) and the MIC90 (Proteus vulgaris) was 4 µg/mL (≈ 11.7 µM). It also gave an MIC90 (Citrobacter freundii) of 0.5 µg/mL (≈ 1.46 µM), an MIC90 (Providencia rettgeri) of 4 µg/mL (≈ 11.7 µM) and an MIC90 (Enterococcus faecalis [20]) of 8 µg/mL (≈ 23.4 µM).

In the case of `C[C@@H](O)[C@H]1C(=O)N2C(C(=O)O)=C(CN(C)CC(N)=O)S[C@H]12`, the MIC90 (Enterococcus faecium) is reported as greater than 64 µg/mL, the MIC90 (Clostridium perfringens) is reported as 0.5 µg/mL (≈ 1.59 µM) and the MIC (Escherichia coli [21]) is reported as 0.25 µg/mL (≈ 0.793 µM). For the same compound, the MIC90 (Streptococcus pyogenes) was 0.06 µg/mL (≈ 0.19 µM), the MIC90 (Escherichia coli [1]) was 0.25 µg/mL (≈ 0.793 µM) and the MIC (Staphylococcus aureus [2]) was 0.06 µg/mL (≈ 0.19 µM). The MIC (Staphylococcus aureus [3]) was 0.015 µg/mL (≈ 0.0476 µM), the MIC90 (Staphylococcus aureus [4]) was 4 µg/mL (≈ 12.7 µM) and the MIC90 (Staphylococcus aureus [5]) was 0.0075 µg/mL (≈ 0.0238 µM). The MIC90 [6] was 16 µg/mL (≈ 50.7 µM), the MIC90 (Streptococcus agalactiae) was 0.06 µg/mL (≈ 0.19 µM) and the MIC90 (Klebsiella aerogenes) was 8 µg/mL (≈ 25.4 µM). For the same compound, the MIC90 (Bacteroides fragilis) was 2 µg/mL (≈ 6.34 µM), the MIC90 (Morganella morganii) was 2 µg/mL (≈ 6.34 µM) and the MIC90 (Listeria monocytogenes) was 0.5 µg/mL (≈ 1.59 µM). The MIC90 [7] was 0.015 µg/mL (≈ 0.0476 µM), the MIC90 (Klebsiella pneumoniae) was 0.5 µg/mL (≈ 1.59 µM) and the MIC (Escherichia coli [8]) was 0.5 µg/mL (≈ 1.59 µM). For the same compound, the MIC90 (Streptococcus pneumoniae) was 0.06 µg/mL (≈ 0.19 µM), the MIC (Pseudomonas aeruginosa [9]) was 0.5 µg/mL (≈ 1.59 µM) and the MIC90 (Yersinia sp.) was 0.5 µg/mL (≈ 1.59 µM). The MIC (Pseudomonas aeruginosa [10]) was greater than 64 µg/mL, the MIC (Escherichia coli [11]) was 0.25 µg/mL (≈ 0.793 µM) and the MIC (Escherichia coli [12]) was 0.25 µg/mL (≈ 0.793 µM). For the same compound, the MIC (Pseudomonas aeruginosa [13]) was 4 µg/mL (≈ 12.7 µM), the MIC90 [14] was greater than 64 µg/mL and the MIC (Enterococcus faecalis [22]) was 4 µg/mL (≈ 12.7 µM). It also gave an MIC90 (Haemophilus influenzae) of 2 µg/mL (≈ 6.34 µM), an MIC (Staphylococcus aureus [15]) of 1 µg/mL (≈ 3.17 µM) and an MIC90 (Providencia stuartii) of 2 µg/mL (≈ 6.34 µM). For the same compound, the MIC (Escherichia coli [16]) was 0.25 µg/mL (≈ 0.793 µM), the MIC90 (Aeromonas) was 1 µg/mL (≈ 3.17 µM) and the MIC90 (Pseudomonas aeruginosa [17]) was greater than 64 µg/mL. The MIC90 (Moraxella catarrhalis) was 0.25 µg/mL (≈ 0.793 µM), the MIC (Staphylococcus aureus [18]) was 0.06 µg/mL (≈ 0.19 µM) and the MIC (Escherichia coli [19]) was 0.5 µg/mL (≈ 1.59 µM). For the same compound, the MIC90 (Proteus mirabilis) was 1 µg/mL (≈ 3.17 µM), the MIC90 (Proteus vulgaris) was 2 µg/mL (≈ 6.34 µM) and the MIC90 (Citrobacter freundii) was 1 µg/mL (≈ 3.17 µM). It also gave an MIC90 (Providencia rettgeri) of 2 µg/mL (≈ 6.34 µM) and an MIC90 (Enterococcus faecalis [20]) of 8 µg/mL (≈ 25.4 µM).
